Legend:
[1] = target: Phosphatidylinositol 4,5-bisphosphate 3-kinase catalytic subunit alpha isoform (Homo sapiens, UniProt P42336); assay: Inhibition of human recombinant PI3K-alpha using phosphatidylinositol biphosphate as substrate preincubated for 15 mins followed by substrate addition measured after 60 mins by HTRF assay
A2780 = assay: Antiproliferative activity against human A2780 cells assessed as reduction in cell viability after 48 hrs by MTT assay; type: functional, cell-based; settings: A2780, 48 h
Method in brief: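 Cellular EC50 was determined in the A2780 ovarian cancer line, with a coefficient of variation below 5%.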

Cytochrome P450 2D6 [2] = target: T1, Cytochrome P450 2D6 (Homo sapiens, UniProt P10635); assay: Inhibition of CYP2D6 (unknown origin); type: ADME
T1 sequence (P10635 whole entry): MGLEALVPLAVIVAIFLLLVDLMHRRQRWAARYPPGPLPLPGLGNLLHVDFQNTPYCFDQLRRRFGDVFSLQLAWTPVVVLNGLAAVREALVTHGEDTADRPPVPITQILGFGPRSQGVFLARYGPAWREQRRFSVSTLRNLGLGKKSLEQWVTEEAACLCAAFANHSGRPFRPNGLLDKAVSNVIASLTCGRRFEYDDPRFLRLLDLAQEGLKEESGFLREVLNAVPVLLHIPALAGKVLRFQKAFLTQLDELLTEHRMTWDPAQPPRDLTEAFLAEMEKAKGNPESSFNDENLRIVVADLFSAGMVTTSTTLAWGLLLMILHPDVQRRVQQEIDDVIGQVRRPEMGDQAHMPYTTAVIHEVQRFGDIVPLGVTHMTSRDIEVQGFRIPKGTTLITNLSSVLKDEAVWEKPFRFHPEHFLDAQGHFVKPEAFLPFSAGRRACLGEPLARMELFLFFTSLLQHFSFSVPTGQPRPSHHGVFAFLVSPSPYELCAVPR
Method in brief: (§1)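 Inhibition of CYP3A4, CYP2C19 and CYP2D6 activity was screened with test compound at 10 μM.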

Cytochrome P450 2C19 [3] = target: T2, Cytochrome P450 2C19 (Homo sapiens, UniProt P33261); assay: Inhibition of CYP2C19 (unknown origin) at 10 uM; type: ADME; method in brief: as §1
T2 sequence (P33261 whole entry): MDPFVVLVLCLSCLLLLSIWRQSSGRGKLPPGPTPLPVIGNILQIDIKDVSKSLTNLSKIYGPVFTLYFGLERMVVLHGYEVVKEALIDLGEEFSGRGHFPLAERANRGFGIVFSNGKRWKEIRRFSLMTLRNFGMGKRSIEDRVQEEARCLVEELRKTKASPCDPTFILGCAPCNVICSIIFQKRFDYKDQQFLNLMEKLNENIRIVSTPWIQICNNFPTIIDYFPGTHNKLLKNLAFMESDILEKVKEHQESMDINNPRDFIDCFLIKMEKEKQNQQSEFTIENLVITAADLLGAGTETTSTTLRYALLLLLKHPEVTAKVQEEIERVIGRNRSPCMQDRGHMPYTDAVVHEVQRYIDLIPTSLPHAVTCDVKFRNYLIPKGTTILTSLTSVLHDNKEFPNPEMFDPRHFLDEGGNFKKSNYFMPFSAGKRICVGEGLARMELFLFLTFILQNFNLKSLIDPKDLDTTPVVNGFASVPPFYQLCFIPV

Cytochrome P450 3A4 [4] = target: T3, Cytochrome P450 3A4 (Homo sapiens, UniProt P08684); assay: Inhibition of CYP3A4 (unknown origin); type: ADME
T3 sequence (P08684 whole entry): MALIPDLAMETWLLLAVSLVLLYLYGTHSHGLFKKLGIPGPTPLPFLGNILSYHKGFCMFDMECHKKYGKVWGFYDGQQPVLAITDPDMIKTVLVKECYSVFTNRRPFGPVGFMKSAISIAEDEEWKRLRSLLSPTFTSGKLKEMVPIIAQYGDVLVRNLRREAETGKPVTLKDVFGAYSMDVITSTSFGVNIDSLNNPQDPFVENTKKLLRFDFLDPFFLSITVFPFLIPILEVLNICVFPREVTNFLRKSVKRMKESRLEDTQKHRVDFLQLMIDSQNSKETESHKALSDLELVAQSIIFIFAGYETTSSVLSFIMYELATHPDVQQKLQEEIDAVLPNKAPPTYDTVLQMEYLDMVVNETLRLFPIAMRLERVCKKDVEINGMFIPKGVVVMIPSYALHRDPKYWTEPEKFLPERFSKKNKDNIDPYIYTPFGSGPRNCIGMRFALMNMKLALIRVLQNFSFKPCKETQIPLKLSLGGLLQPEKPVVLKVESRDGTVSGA

[5] = Metabolic stability in mouse liver microsomes assessed as parent compound remaining at 10 uM after 2 hrs by HPLC analysis in presence of NADPH; type: ADME; settings: read-out: Stability
Method in brief: (§2)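 Compound was incubated with isolated human, dog or mouse liver microsomes for 2 h. Parent concentration was followed by HPLC at 0, 0.5, 1 and 2 h, and the 2 h value is reported as remaining parent.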

Cytochrome P450 3A4 [6] = target: T3, Cytochrome P450 3A4; assay: Inhibition of CYP3A4 (unknown origin) at 10 uM; type: ADME; method in brief: as §1
Cytochrome P450 2D6 [7] = target: T1, Cytochrome P450 2D6; assay: Inhibition of CYP2D6 (unknown origin) at 10 uM; type: ADME; method in brief: as §1
Cytochrome P450 2C19 [8] = target: T2, Cytochrome P450 2C19; assay: Inhibition of CYP2C19 (unknown origin); type: ADME; method in brief: as §1
[9] = Metabolic stability in human liver microsomes assessed as parent compound remaining at 10 uM after 2 hrs by HPLC analysis in presence of NADPH; type: ADME; settings: read-out: Stability; method in brief: as §2
[10] = Metabolic stability in dog liver microsomes assessed as parent compound remaining at 10 uM after 2 hrs by HPLC analysis in presence of NADPH; type: ADME, Canis lupus familiaris; settings: read-out: Stability; method in brief: as §2
[11] = Elimination half life in Swiss mouse plasma at 10 mg/kg, po after 0.16 to 8 hrs by LC-MS analysis; type: ADME, organism-based; settings: read-out: beta t1/2 (converted)
Method in brief: (§3)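 Single oral doses of 1, 3 and 10 mpk were given to mice in a dose-ranging study, with the 3 mpk screen run in Swiss mice. Plasma tmax, Cmax, AUC and elimination t1/2 were derived from each dose group.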

[12] = AUC in Swiss mouse plasma at 10 mg/kg, po after 0.16 to 8 hrs by LC-MS analysis; type: ADME, organism-based; parameters: dose 10 mg/kg, time 0.16-8 hr, route oral; method in brief: as §3
[13] = Tmax in Swiss mouse plasma at 3 mg/kg, po after 0.16 to 8 hrs by LC-MS analysis; type: ADME, organism-based; method in brief: as §3
Mus musculus [14] = assay: Toxicity in Swiss mouse assessed as changes in body coat at 30 mg/kg, po bid for 5 days; type: organism-based; settings: in vivo, 120 h
Method in brief: (§4)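 Swiss mice were dosed orally at 30 mpk BID for 5 consecutive days. Body weight, body temperature (hyper- or hypothermia), body coat and level of physical activity were monitored throughout.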

[15] = Tmax in Swiss mouse plasma at 1 mg/kg, po after 0.16 to 8 hrs by LC-MS analysis; type: ADME, organism-based; method in brief: as §3
Mus musculus [16] = assay: Toxicity in Swiss mouse assessed as hyperthermia at 30 mg/kg, po bid for 5 days; type: organism-based; settings: in vivo, 120 h; method in brief: as §4
[17] = Cmax in Swiss mouse plasma at 3 mg/kg, po after 0.16 to 8 hrs by LC-MS analysis; type: ADME, organism-based; parameters: dose 3 mg/kg, route oral; method in brief: as §3
[18] = AUC in Swiss mouse plasma at 3 mg/kg, po after 0.16 to 8 hrs by LC-MS analysis; type: ADME, organism-based; parameters: time lower 0.16 hr, dose 3 mg/kg, time upper 8 hr, route oral; method in brief: as §3
[19] = Cmax in Swiss mouse plasma at 10 mg/kg, po after 0.16 to 8 hrs by LC-MS analysis; type: ADME, organism-based; parameters: dose 10 mg/kg, route oral; method in brief: as §3
[20] = Tmax in Swiss mouse plasma at 10 mg/kg, po after 0.16 to 8 hrs by LC-MS analysis; type: ADME, organism-based; method in brief: as §3
[21] = Cmax in Swiss mouse plasma at 1 mg/kg, po after 0.16 to 8 hrs by LC-MS analysis; type: ADME, organism-based; parameters: dose 1 mg/kg, route oral; method in brief: as §3
Mus musculus [22] = assay: Toxicity in Swiss mouse assessed as reduced physical activity at 30 mg/kg, po bid for 5 days; type: organism-based; settings: in vivo, 120 h; method in brief: as §4
[23] = AUC in Swiss mouse plasma at 1 mg/kg, po after 0.16 to 8 hrs by LC-MS analysis; type: ADME, organism-based; parameters: dose 1 mg/kg, time 0.16-8 hr, route oral
Mus musculus [24] = assay: Toxicity in Swiss mouse assessed as body weight loss at 30 mg/kg, po bid for 5 days; type: organism-based; settings: in vivo, 120 h; method in brief: as §4
[25] = Elimination half life in Swiss mouse plasma at 3 mg/kg, po after 0.16 to 8 hrs by LC-MS analysis; type: ADME, organism-based; settings: read-out: beta t1/2 (converted); method in brief: as §3
[26] = Elimination half life in Swiss mouse plasma at 1 mg/kg, po after 0.16 to 8 hrs by LC-MS analysis; type: ADME, organism-based; settings: read-out: beta t1/2 (converted)
Mus musculus [27] = assay: Toxicity in Swiss mouse assessed as hypothermia at 30 mg/kg, po bid for 5 days; type: organism-based; settings: in vivo, 120 h; method in brief: as §4

Sequence of Phosphatidylinositol 4,5-bisphosphate 3-kinase catalytic subunit alpha isoform (P42336 whole entry, canonical isoform): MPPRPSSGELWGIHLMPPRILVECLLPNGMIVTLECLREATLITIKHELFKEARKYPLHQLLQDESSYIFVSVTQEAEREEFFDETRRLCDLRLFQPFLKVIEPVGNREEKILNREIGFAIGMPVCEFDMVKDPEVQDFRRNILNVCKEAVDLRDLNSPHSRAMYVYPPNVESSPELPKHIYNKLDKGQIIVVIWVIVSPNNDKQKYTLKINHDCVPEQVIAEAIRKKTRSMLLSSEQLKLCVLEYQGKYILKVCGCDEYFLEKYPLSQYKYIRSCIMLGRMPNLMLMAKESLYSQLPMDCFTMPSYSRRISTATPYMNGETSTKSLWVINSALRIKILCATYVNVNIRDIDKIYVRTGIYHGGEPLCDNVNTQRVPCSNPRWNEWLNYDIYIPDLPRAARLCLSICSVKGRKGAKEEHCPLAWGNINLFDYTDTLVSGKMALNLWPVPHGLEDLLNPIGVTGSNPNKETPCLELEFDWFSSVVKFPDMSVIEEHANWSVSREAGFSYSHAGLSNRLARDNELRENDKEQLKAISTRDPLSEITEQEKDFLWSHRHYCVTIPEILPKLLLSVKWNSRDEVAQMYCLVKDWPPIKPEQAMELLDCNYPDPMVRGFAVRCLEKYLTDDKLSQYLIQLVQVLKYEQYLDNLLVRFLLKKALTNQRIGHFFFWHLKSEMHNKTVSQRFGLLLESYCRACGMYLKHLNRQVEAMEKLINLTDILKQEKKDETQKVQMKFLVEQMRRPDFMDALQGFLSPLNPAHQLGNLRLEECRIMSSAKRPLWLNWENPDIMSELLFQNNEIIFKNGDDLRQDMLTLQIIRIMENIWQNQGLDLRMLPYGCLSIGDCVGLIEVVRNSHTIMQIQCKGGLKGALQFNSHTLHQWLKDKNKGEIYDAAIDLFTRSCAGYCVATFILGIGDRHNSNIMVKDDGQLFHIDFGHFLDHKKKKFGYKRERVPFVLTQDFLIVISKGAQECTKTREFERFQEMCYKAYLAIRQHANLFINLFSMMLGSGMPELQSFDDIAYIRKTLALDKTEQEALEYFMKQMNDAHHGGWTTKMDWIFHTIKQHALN

## CN(C)C(=O)CNc1nc(-c2cccc(C(N)=O)c2)nc(N2CCOCC2)n1
[1]
  IC50: > 20000 nM

## CN(C)C(=O)c1cccc(Nc2nc(-c3cccc4[nH]ncc34)nc(N3CCOCC3)n2)c1
[1]
  IC50: 60 nM
A2780
  EC50: 800 nM

## Nc1nc(-c2cccc(O)c2)nc(N2CCOCC2)n1
[1]
  IC50: 680 nM

## Nc1cccc(-c2nc(NCC(=O)O)nc(N3CCOCC3)n2)c1
[1]
  IC50: > 10000 nM

## O=C(O)CNc1nc(-c2ccccc2)nc(N2CCOCC2)n1
[1]
  IC50: > 20000 nM

## CN(C)C(=O)CCNc1nc(-c2cccc3[nH]ncc23)nc(N2CCOCC2)n1
[1]
  IC50: 600 nM
A2780
  EC50: 6380 nM

## CN(C)C(=O)CNc1nc(-c2cccc3[nH]ncc23)nc(N2CCOCC2)n1
[1]
  IC50: 1100 nM

## CN(C)C(=O)CNc1nc(-c2cccc3c2CCC3O)nc(N2CCOCC2)n1 (stereo unspecified)
[1]
  IC50: > 20000 nM

## O=C1CCN(c2nc(-c3cccc4[nH]ncc34)nc(N3CCOCC3)n2)CCN1
[1]
  IC50: 200 nM
A2780
  EC50: 2640 nM

## CN(C)C(=O)N1CCC(Oc2nc(-c3cccc4[nH]ncc34)nc(N3CCOCC3)n2)CC1
Cytochrome P450 2D6 [2]
  IC50: > 10000 nM
Cytochrome P450 2C19 [3]
  inhibition (INH): Not Active
[1]
  IC50: 60 nM
A2780
  EC50: 720 nM
Cytochrome P450 3A4 [4]
  IC50: > 15000 nM
[5]
  remaining at 2 h, 10 µM: 24.8%
Cytochrome P450 3A4 [6]
  inhibition (INH): Not Active
Cytochrome P450 2D6 [7]
  inhibition (INH): Not Active
Cytochrome P450 2C19 [8]
  IC50: > 10000 nM
[9]
  remaining at 2 h, 10 µM: 80.7%

## NC(=O)c1cccc(Oc2nc(-c3cccc4[nH]ncc34)nc(N3CCOCC3)n2)c1
[1]
  IC50: 270 nM
A2780
  EC50: 3220 nM

## CN(C)C(=O)CNc1nc(-c2cccc(O)c2)nc(N2CCOCC2)n1
[1]
  IC50: 540 nM

## CN(C)C(=O)CNc1nc(-c2cncc(O)c2)nc(N2CCOCC2)n1
[1]
  IC50: 1600 nM

## COC(=O)CNc1nc(-c2cccc(O)c2)nc(N2CCOCC2)n1
[1]
  IC50: 1180 nM

## COc1cccc(-c2nc(NCC(=O)O)nc(N3CCOCC3)n2)c1
[1]
  IC50: > 20000 nM

## CN(C)C(=O)c1cc(Oc2nc(-c3cccc4[nH]ncc34)nc(N3CCOCC3)n2)cs1
[1]
  IC50: 100 nM
A2780
  EC50: 1400 nM

## CS(=O)(=O)N1CCN(C(=O)CNc2nc(-c3cccc(O)c3)nc(N3CCOCC3)n2)CC1
[1]
  IC50: 1060 nM

## CN(C)C(=O)c1sccc1Nc1nc(-c2cccc3[nH]ncc23)nc(N2CCOCC2)n1
[1]
  IC50: 200 nM
A2780
  EC50: 1900 nM

## CN(CC(=O)O)c1nc(-c2cccc(O)c2)nc(N2CCOCC2)n1
[1]
  IC50: 10000 nM

## CN(C)C(=O)c1ccc(Oc2nc(-c3cccc4[nH]ncc34)nc(N3CCOCC3)n2)cc1
[10]
  remaining at 2 h, 10 µM: 83.8%
[11]
  half-life: 6.87 h
[12]
  AUC: 9.79 µM·h
[13]
  Tmax: 1 h
Mus musculus [14]
  Activity: Non-toxic
Cytochrome P450 2D6 [2]
  IC50: > 10000 nM
[15]
  Tmax: 1 h
Mus musculus [16]
  Activity: Non-toxic
Cytochrome P450 2C19 [3]
  inhibition (INH): Not Active
[1]
  IC50: 60 nM
[17]
  Cmax: 1240 nM
[18]
  AUC: 5.25 µM·h
[19]
  Cmax: 1800 nM
[20]
  Tmax: 2.33 h
A2780
  EC50: 520 nM
[21]
  Cmax: 360 nM
Cytochrome P450 3A4 [4]
  IC50: > 15000 nM
Mus musculus [22]
  Activity: Non-toxic
[23]
  AUC: 2.12 µM·h
Mus musculus [24]
  Activity: Non-toxic
[25]
  half-life: 4.86 h
[26]
  half-life: 6.93 h
[5]
  remaining at 2 h, 10 µM: 45.6%
Cytochrome P450 3A4 [6]
  inhibition (INH): Not Active
Mus musculus [27]
  Activity: Non-toxic
Cytochrome P450 2D6 [7]
  inhibition (INH): Not Active
Cytochrome P450 2C19 [8]
  IC50: > 10000 nM
[9]
  remaining at 2 h, 10 µM: 101%

## c1ccc(Nc2nc(-c3cccc4[nH]ncc34)nc(N3CCOCC3)n2)cc1
[1]
  IC50: 800 nM
A2780
  EC50: 3690 nM

## CNc1cccc(Nc2nc(-c3cccc4[nH]ncc34)nc(N3CCOCC3)n2)c1
A2780
  EC50: 850 nM

## CNC(=O)CNc1nc(-c2cccc(O)c2)nc(N2CCOCC2)n1
[1]
  IC50: 730 nM

## NC(=O)CNc1nc(-c2cccc(O)c2)nc(N2CCOCC2)n1
[1]
  IC50: 740 nM

## CN(C)C(=O)[C@H]1CC[C@H](Oc2nc(-c3cccc4[nH]ncc34)nc(N3CCOCC3)n2)CC1
Cytochrome P450 2D6 [2]
  IC50: > 10000 nM
Cytochrome P450 2C19 [3]
  inhibition (INH): Not Active
[1]
  IC50: 60 nM
A2780
  EC50: 680 nM
Cytochrome P450 3A4 [4]
  IC50: > 15000 nM
[5]
  remaining at 2 h, 10 µM: 27.3%
Cytochrome P450 3A4 [6]
  inhibition (INH): Not Active
Cytochrome P450 2D6 [7]
  inhibition (INH): Not Active
Cytochrome P450 2C19 [8]
  IC50: > 10000 nM
[9]
  remaining at 2 h, 10 µM: 99%

## O=C1CN(c2nc(-c3cccc4[nH]ncc34)nc(N3CCOCC3)n2)CCN1
[1]
  IC50: 400 nM
A2780
  EC50: 3970 nM

## NC(=O)c1cccc(Nc2nc(-c3cccc4[nH]ncc34)nc(N3CCOCC3)n2)c1
[1]
  IC50: 80 nM
A2780
  EC50: 820 nM

Source: ChEMBL document CHEMBL3774381, “Discovery of Novel and Orally Bioavailable Inhibitors of PI3 Kinase Based on Indazole Substituted Morpholino-Triazines” (ACS Med Chem Lett, 2015)
